Only a selection was taken, and hits are over-represented in it overall.
Redox H2O2 prof = compounds producing H2O2 with reducing agent – biochemical, NIH compound library profiling, artefact control for MLSCN library redox annotation, primary screen | activation, % at 10 µM | DTT-dependent redox cycling H2O2, phenol red/HRP absorbance; 100% = 100 µM peroxide control, 0% = buffer | 0.03% of 200,000 active;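 active means activation of at least 50% relative to the plate's high and low controls in the primary single-dose screen; inactive means activation below 50%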;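 further: compound incubated with DTT at 0.8 mM final as the reducing agent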
L major viab = inhibitors of Leishmania major promastigote growth. Leishmania major promastigotes, resazurin fluorescence viability. inhibition, % at 10 µM. 9% of 200,000 active. AID 1063;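 further: promastigotes grown with compound for 44 hours at 28 °C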
Diaph inh CS = inhibits diaphorase or chemically oxidizes, flagging diaphorase assay artifacts; diaphorase resazurin-to-resorufin fluorescence, NADH, 16 min; bacterial (C. kluyveri) enzyme, not human; inhibition, % at 20 µM; 0.69% of 190,000 active; AID 1217;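 active means primary screen inhibition at 20 µM above a set limit, cut at about 50% in these data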;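 further: plate controls were DMSO with full reaction for no effect and wells lacking NADH for full effect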
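controls = No-NADH positive control and DMSO neutral control | system = Clostridium kluyveri diaphorase enzyme | timing = reaction incubation of 16 min at room temperature | signal = resorufin fluorescence 544/590 nm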
G6PDH counter = L. mesenteroides G6PDH inhibition counter-screen; Purified L. mesenteroides G6PDH, diaphorase/resazurin coupled fluorescence, 45 min; AID 1020; inhibition, % at 5 µM; 0.12% of 200,000 active
PfG6PD inh = PfG6PD (Plasmodium falciparum) enzyme inhibition | PfGluPho enzyme, NADPH resazurin-diaphorase fluorescence | inhibition, % at 20 µM | 0.78% of 350,000 active;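 active means inhibition reaching at least a set limit at 20 µM in the primary screen, cut at about 59% in these data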;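 further: 0% = DMSO wells with substrate and 100% = DMSO wells lacking glucose-6-phosphate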
Diaph act CS = diaphorase activation or chemical reduction counter-screen. activation factor at 20 µM. 0.005% of 190,000 active. Diaphorase/resazurin coupled assay, resorufin fluorescence, 16 min; active compounds read high; 1 = vehicle wells, 0 = NADH-free wells;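 active means diaphorase activity raised at least twofold by the compound at 20 µM; inactive means activation factor below 2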
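Test system: Clostridium kluyveri diaphorase, purified enzyme. Buffer or medium: 50 mM HEPES pH 7.4 buffer plus MgCl2 and Tween 20. Also added: 0.114 mM NADH and 0.1 mM resazurin, final amounts. Dosing: compound 20 µM once, DMSO 1%. Schedule: 16 min enzyme reaction, ambient temperature. Detection: fluorescence of resorufin, 544 nm excitation, 590 nm emission.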
The depositor's hits bear a star; x = no result shown. Unless noted, no stated cut-off is given here; in the data, active means inhibition above about 50%; inactive means the rest.

SMILES | Redox H2O2 prof | L major viab | Diaph inh CS | G6PDH counter | PfG6PD inh | Diaph act CS
CCOc1ccccc1C(=O)N(Cc1sccc1C)C1CCS(=O)(=O)C1 (centres undefined) | x | x | x | x | 10.5 | x
O=C(CCN1CCN(Cc2ccccc2)CC1)NNC(=O)c1ccc(Cl)c(Cl)c1 | x | x | x | x | -2.9 | x
CNCCCCOc1ccc(C(C)(C)C)cc1Cl | -1.0 | 97.9* | 6.6 | 1.6 | -2.0 | 0.9
ClCCn1cnc2c(SCc3ccccc3)ncnc21 | x | x | x | x | 12.0 | x
C/C(=N\NC(=O)CN(c1ccccc1)S(=O)(=O)c1ccccc1[N+](=O)[O-])C(C)(C)C | 0.4 | 89.8* | 28.6 | 3.8 | -19.5 | 0.7
COCC(C)n1c(C)cc(C(=O)CSc2nnnn2-c2ccc(O)cc2)c1C (centres undefined) | -0.9 | 73.0* | 11.0 | 0.1 | -8.3 | 0.9
O=C(NCc1ccccn1)NC12CC3CC(CC(C3)C1)C2 | 0.4 | 0.7 | 12.7 | 7.3 | 9.8 | 0.9
COC(=O)CSc1nnc(CNc2ccc(Cl)cc2)n1-c1ccccc1 | 1.2 | -6.5 | 10.2 | 6.6 | -5.9 | 0.9
CC(=O)Nc1ccc(N(CC(O)Cn2c3ccccc3c3ccccc32)S(=O)(=O)c2ccc(C)cc2)cc1 (centres undefined) | 1.4 | 61.8* | 17.9 | -14.5 | 5.2 | 0.8
O=C1CCN2C=Nc3cccc4ccc1c2c34 | -4.0 | 0.9 | 76.6* | 48.2 | 47.2 | 0.2
COc1ccc(CNc2nc3ccccc3n2CCN2CCCCC2)cc1 | 0.1 | 38.3 | 5.2 | 1.1 | -4.6 | 0.9
CCOc1ccccc1NC(=O)CSc1ccccc1 | -0.5 | 2.0 | 17.0 | 0.5 | 5.5 | 0.8
CCN1C(=O)/C(=C\c2nc3ccccc3c(=O)n2CC)c2ccccc21 | -2.4 | 95.7* | 17.5 | 4.1 | -3.8 | 0.8
COc1ccc(-c2csc(N(CCCN(C)C)C(=O)c3cccs3)n2)cc1 | -0.2 | 91.8* | 6.6 | 1.8 | 14.7 | 0.9
CN(/N=C\c1ccc(O)c(O)c1)c1nc(-c2ccccc2)cc(-c2ccccc2)n1 | -0.6 | 100.3* | 39.3 | 5.9 | -15.0 | 0.6
Cc1ccc(O)c(C(=O)c2cnc3c(c2)c(-c2ccc(F)cc2)c(C#N)c(=O)n3C)c1 | -0.5 | 52.3* | 11.6 | -0.8 | -8.8 | 0.9
COc1ccc(O)c(/C=N/NC(=S)Nc2cccnc2)c1 | -1.0 | 94.1* | 5.5 | -16.6 | -5.3 | 0.9
Cn1cc(C(=O)c2ccc(F)cc2)cc1-c1nc2ccccc2n1C | 0.6 | 71.0* | 23.0 | -10.3 | -12.4 | 0.8
C/C(CC(=O)N1CCN(C=O)CC1)=N\NC(=O)c1cc2ccccc2cc1O | 0.8 | 9.8 | 88.3* | 3.2 | 57.9 | 0.1
COC(=O)c1ccc(C(=O)OC)c(NC(=O)COC(=O)C2CCCCC2)c1 | 0.1 | -3.7 | 0.0 | 0.7 | -12.2 | 1
CCn1c2ccccc2c2nc3cc(OC)c(OC)cc3nc21 | 2.2 | 73.3* | 29.2 | 4.3 | 14.8 | 0.7
Cc1ccc2[nH]c3c(N4CCc5ccccc5C4)ncnc3c2c1 | -7.6 | 67.9* | 7.2 | 3.7 | 35.8 | 0.9
Cn1c(=O)c2c(SCc3cccnc3)nc(CC(C)(C)C)nc2n(C)c1=O | -0.7 | 91.3* | 19.8 | 2.4 | -3.8 | 0.8
CC(=O)Nc1ccc(S(=O)(=O)Nc2ccc(S(=O)(=O)Nc3nccs3)cc2)cc1 | x | x | x | x | -53.1 | x
CC(=O)c1cc(CN2CCN(CC=C(C)C)C(CCO)C2)cs1 (centres undefined) | -1.2 | 8.2 | 7.2 | 12.5 | 3.2 | 0.9
SMILES | Redox H2O2 prof | L major viab | Diaph inh CS | G6PDH counter | PfG6PD inh | Diaph act CS
CC(=O)Nc1ccc(N(C(=O)Cn2nnc3ccccc32)C(C(=O)NC2CCCC2)c2ccc(O)c(O)c2)cc1 (centres undefined) | -0.6 | 1.6 | 55.9* | 37.4 | -16.0 | 0.4
Cc1ccc(-n2c(-c3ccc(Br)cc3)c[n+]3c2CCc2ccc4cccnc4c2-3)cc1 | 0.3 | 100.4* | -11.0 | 0.3 | 4.0 | 1.1
CN(C)CCCNC(=O)C1(O)c2cc(Br)ccc2NC(=O)N1c1c(F)cccc1F (centres undefined) | x | x | x | x | 11.4 | x
N#CCCN(C(=S)NC(=O)C1CCCCC1)c1ccccc1F | x | x | x | x | 5.0 | x
COc1ccc(S(=O)(=O)NCCOc2ccccc2)cc1C | -0.3 | -4.5 | 8.9 | 19.0 | 5.5 | 0.9
Cc1ccccc1OCCCCCn1ccnc1 | 0.4 | 100.3* | 5.9 | 2.0 | -9.3 | 0.9
Cn1nnc2ccccc2c1=O | -1.9 | -3.1 | 2.9 | 4.2 | -6.9 | 1
CC(C)(C)Nc1nc(NC(C)(C)C)nc(-n2ccnc2)n1 | 1.3 | 98.3* | 15.4 | -24.8 | 7.4 | 0.8
CC(=O)Nc1cc(C)ns1 | x | x | x | x | -5.1 | x
CCOC(=O)CNC(=O)N1CCCC(CCC(=O)NCc2ccc(F)c(F)c2)C1 (centres undefined) | -0.8 | -1.3 | -7.7 | 6.8 | 1.4 | 1.1
CCCc1nc(SCc2ccccn2)c2c(=O)n(C)c(=O)n(C)c2n1 | -0.6 | 1.6 | 10.9 | 6.1 | 9.5 | 0.9
CN(C)C(CNC(=O)CCNS(=O)(=O)c1ccccc1C(F)(F)F)c1ccccc1 (centres undefined) | x | x | x | x | 0.5 | x
CC(C)OCCCn1c(=N)c(C(N)=S)cc2c(=O)n3ccccc3nc21 | 2.0 | 100.5* | 21.4 | -0.2 | 46.4 | 0.8
C=CCN1CC(c2nc3ccccc3n2Cc2cccc3ccccc23)CC1=O (centres undefined) | -0.2 | 86.7* | 7.1 | -0.8 | 16.5 | 0.9
C/C(=N\Nc1nc(C)cc(-c2ccccc2)n1)c1ccc(C)o1 | -4.3 | 45.7 | 9.2 | 2.9 | 3.2 | 0.9
Cc1cccc(C)c1N(CC(=O)Nc1cccc(N(C)S(C)(=O)=O)c1)S(C)(=O)=O | 0.1 | 98.1* | 16.8 | 9.3 | -6.4 | 0.8
Cc1nn(-c2ccccc2)c(N2CCCC2)c1/C=N/O | -0.1 | 72.3* | 10.4 | -6.8 | -14.6 | 0.9
O=C(N/N=C/c1ccccn1)c1ccncc1 | x | x | x | x | -4.5 | x
CC(C)(C)NC(=O)CSc1nc2scc(-c3ccccc3)c2c(=O)[nH]1 | -0.7 | 36.4 | 12.4 | -0.1 | -36.7 | 0.9
Cc1cn(CC(=O)c2ccccc2)c2ccccc12 | x | x | x | x | 3.4 | x
O=C(NCC(=O)N1CCCC1)c1ccc(Br)cc1 | x | x | x | x | -10.1 | x

Screens (PubChem BioAssay)
